# High-throughput results from PubChem BioAssay.
# Rows were chosen to be rich in hits. Some 2.1% of all compounds tested hit in one or more screens of this group.
# VIM-2 inhibitor: inhibitors of Pseudomonas aeruginosa VIM-2 metallo-beta-lactamase; purified VIM-2, nitrocefin hydrolysis, epi-absorbance fluorescence; inhibition, % at 5.6 µM; 0.89% of 290,000 active;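 active means inhibition above the mean of all tested compounds plus 3 SD, cutoff set per screening run, cut at about 7.5% in these data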;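 further: red hydrolysis product quenches plate fluorescence so inhibitors raise well fluorescence; 0% = enzyme with DMSO and 100% = DMSO without enzyme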
# CRFR2-BP antag: blocks CRF-induced signaling of the CRF-BP/CRF-R2 complex; inhibition, % at 11.8 µM; HEK293 CRF-R2/CRF-BP, CRF-induced calcium fluorescence; AID 588475; 0.59% of 350,000 active;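 active means inhibition of the ligand-induced calcium signal above about 50% at the single tested concentration, limit read from the data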
# TRPN1 ag: activates the zebrafish TRPN1 channel; HEK293 zebrafish TRPN1-YFP, Fluo-8 calcium fluorescence; 100% = response to 87 µM carbachol; activation, % at 3 µM; 0.18% of 220,000 active; AID 1424;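 active means activation above its plate's cutoff, the mean activation of test wells on that plate plus 3 SD, cut at about 19% in these data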;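 further: 0% = DMSO alone and 100% = 87 µM carbachol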
#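 Material: zebrafish TRPN1-YFP in HEK293 cells; Doses: single test compound dose, 3 µM nominal, 0.3% DMSO; Timing: dye loading 1 h at 37 °C, then 30 min room temperature; Technique: intracellular calcium fluorescence with Fluo-8; Benchmarks: high carbachol 87 µM, low DMSO alone.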
# TRPML3 ag: human mucolipin-3 channel agonism; Q8TDD5; HEK293 TRPML3-YFP, Fluo-8 calcium fluorescence; 100% = the carbachol control signal; activation, % at 3 µM; 0.29% of 220,000 active; AID 1448;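 active means activation above its plate's cutoff, the mean activation of the plate's test wells plus 3 SD, cut at about 12% in these data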;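 further: 0% = DMSO only wells and 100% = carbachol wells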
# Target sequence (Q8TDD5 whole entry, looked up): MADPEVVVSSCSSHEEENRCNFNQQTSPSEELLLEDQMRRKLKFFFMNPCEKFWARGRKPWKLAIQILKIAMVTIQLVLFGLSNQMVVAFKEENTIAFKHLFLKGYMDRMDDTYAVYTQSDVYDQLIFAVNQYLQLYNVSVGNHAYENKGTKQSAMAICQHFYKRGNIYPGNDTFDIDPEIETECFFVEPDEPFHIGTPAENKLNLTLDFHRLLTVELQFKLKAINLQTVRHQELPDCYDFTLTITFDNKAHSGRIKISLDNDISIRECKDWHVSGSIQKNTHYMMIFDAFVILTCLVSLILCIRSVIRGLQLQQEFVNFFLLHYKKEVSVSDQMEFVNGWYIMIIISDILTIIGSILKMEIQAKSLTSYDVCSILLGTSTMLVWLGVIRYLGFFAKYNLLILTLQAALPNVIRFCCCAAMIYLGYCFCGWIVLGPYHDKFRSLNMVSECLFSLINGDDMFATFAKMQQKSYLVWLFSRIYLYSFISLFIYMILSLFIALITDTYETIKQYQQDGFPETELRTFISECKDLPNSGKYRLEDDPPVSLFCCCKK
#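 Test system – HEK293 line with stable expression of human TRPML3-YFP channel · Control set – carbachol 87 µM final as high control (100%), DMSO as low control (0%) · Signal – Fluo-8 calcium dye fluorescence, ex 470-495, em 515-575 nm · Incubation – 1-h 37 °C dye load, 5-s basal, 120-s post-compound reads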
# IMP-1 inhibitor: blocks Pseudomonas aeruginosa IMP-1 metallo-beta-lactamase; AID 1556; inhibition, % at 5.6 µM; 0.45% of 290,000 active; purified IMP-1, nitrocefin hydrolysis, epi-absorbance fluorescence;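 active means inhibition above the mean plus 3 SD of all compounds in the same screening run, cut at about 4.5% in these data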;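 further: 0% = IMP-1 with DMSO and 100% = DMSO wells lacking enzyme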
#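 assay system = purified recombinant IMP-1 metallo-beta-lactamase enzyme | schedule = 15 min preincubation plus 25 min reaction at 25 °C | signal = Epi-absorbance fluorescence, 480 nm excitation, 530 nm emission | read-out basis = percent inhibition from optical density relative to buffer-blank wells | controls = IMP-1 with DMSO as 0%, enzyme-free DMSO as 100%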
# CRFR2-BP ag: CRF-BP/CRF-R2 complex agonism | HEK293 CRF-R2/CRF-BP, calcium dye fluorescence (FLIPR); percent of saturating CRF peptide response | 0.46% of 350,000 active | activation, % at 13.2 µM;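 active means activation of at least 50%, plus an integration ratio under a set limit after plate pattern correction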;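 further: plate controls were neutral control wells without compound for no effect and CRF at EC100 for full effect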
# Active calls of the source: *; · = no result given.
SMILES,VIM-2 inhibitor,CRFR2-BP antag,TRPN1 ag,TRPML3 ag,IMP-1 inhibitor,CRFR2-BP ag
COc1ccc(CN2CCCCC2C)cc1C (stereo not drawn),-1,60*,0,2,-2,162*
CC(NC(=O)CCNS(=O)(=O)c1cccc2nonc12)c1ccccc1 (stereo not drawn),-3,-5,·,·,-5,-1
Cc1nc(Nc2ccc(O)cc2)c2c3c(sc2n1)CCCC3,8.4*,17,-1,-1,-4,-4
COc1ccccc1-c1c(C)nn2c(N3CCN(c4ccccc4OC)CC3)cc(C)nc12,-1,68*,0,0,-2,-2
COc1cc2c(cc1OC)CN(C(=O)CN1C(=O)c3ccc([N+](=O)[O-])cc3C1=O)CC2,·,-3,·,·,·,0
Cc1ccccc1C(=O)NNC(=O)C1CC(=O)N(Cc2ccccc2)C1 (stereo not drawn),·,-16,·,·,·,2
CC(=O)NC(Cc1cccc(C)c1)C(=O)NC1CCN(c2ncccc2[N+](=O)[O-])CC1 (stereo not drawn),2,57*,0,0,-1,-2
Oc1c(C=C2N=c3ccccc3=N2)sc(=S)n1-c1ccccc1,1,-2,1,0,1,0
CC(C)CN(C(=O)CN1C(=O)NC(c2ccccc2)(c2ccccc2)C1=O)C1CCS(=O)(=O)C1 (stereo not drawn),·,4,·,·,·,-1
COC(=O)c1sc(NC(=O)c2cc(-c3ccccc3)nc3ccccc23)c(C#N)c1C,1,21,3,0,-2,54*
Cc1ccc(C(=O)COC(=O)CCN2C(=O)C3C4C=CC(C5CC45)C3C2=O)cc1 (stereo not drawn),0,91*,·,·,-2,-3
Cc1cc(C)n(-c2ccc(C(=O)OCC(=O)c3ccc(Br)s3)cc2)n1,4,-15,0,0,9.1*,0
COC(=O)c1ccccc1S(=O)(=O)N1CCC(C(=O)Nc2ccc(N3CCOCC3)cc2)CC1,·,5,·,·,·,0
O=C(CC(CC(=O)c1ccccc1)c1ccncc1)c1ccccc1,·,86*,·,·,·,-3
COc1ccc(/C=N/Nc2nnc(-c3ncc[nH]3)c3ccccc23)cc1,0,-12,1,0,-1,0
Cc1ccc(N2CSC3=C(C#N)C(c4cccs4)CC(=O)N3C2)cc1 (stereo not drawn),0,0,3,1,5.6*,2
COc1ccc(S(=O)(=O)N2CCOCC2)cc1NC(=O)c1ccc(SC)cc1OC,·,-8,·,·,·,1
CCn1cc(C(=O)O)c(=O)c2cc(S(=O)(=O)N(C)C)ccc21,8.7*,-3,0,0,-2,7
O=C(CNc1cccc(S(=O)(=O)N2CCCCC2)c1)Nc1ccc(C(F)(F)F)cc1,·,-28,·,·,·,0
COC(=O)Cn1cc(/C=C/c2cc[n+](C)cc2)c2ccccc21,4,-61,·,·,0,51*
O=S(=O)(NCC1CCCO1)c1ccccc1F (stereo not drawn),-3,5,·,·,-3,-1
O=C1c2cccc3c([N+](=O)[O-])ccc(c23)C(=O)N1c1ccc(Cl)cn1,0,91*,0,1,-1,19
Cc1cc(Cl)ccc1OCC(O)CNCCc1ccc(S(N)(=O)=O)cc1 (stereo not drawn),1,-20,·,·,0,35
COc1ccc(/C=C2\Sc3ccc(C(=O)NCc4cccnc4)cc3N(C)C2=O)cc1OC,11*,-2,7,0,-3,-4
CCCC(=O)Nc1ccccc1NC(C)=O,-1,2,0,1,5.3*,3
SMILES,VIM-2 inhibitor,CRFR2-BP antag,TRPN1 ag,TRPML3 ag,IMP-1 inhibitor,CRFR2-BP ag
Cc1c(OCC(=O)N[C@@H](Cc2ccccc2)C(=O)O)ccc2c1oc(=O)c1ccccc12,12*,4,·,·,-3,-1
O=C(CCC1CCCC1)c1c(O)c2ccccc2oc1=O,-2,66*,1,1,-3,89*
COc1cc2cc(C(c3nnnn3C3CCCC3)N3CCc4ccccc43)c(=O)[nH]c2cc1OC (stereo not drawn),-3,-41,0,-1,-2,22
COc1ccc(/C=N/NS(=O)(=O)c2ccccc2)cc1OC(=O)c1ccc(C)cc1,-1,51*,0,0,0,-3
COc1ccc(S(=O)(=O)N(C)C(C)CCc2ccco2)cc1 (stereo not drawn),4,11,·,·,4.9*,0
O=C(/C=C/Nc1cccc(C(F)(F)F)c1)C(F)(F)F,0,-6,2,1,5.9*,1
CN(C)Cc1c(C(=O)N/N=C/C2CC=CCC2)nnn1-c1nonc1N (stereo not drawn),-4,12,·,·,-3,0
COC1OC2COC(c3ccccc3)OC2C(O)C1NC(=O)c1ccccc1 (stereo not drawn),·,-1,·,·,·,4
Cc1ccc2cc3cc(C(=O)NCCCN4CC(C)CC(C)C4)oc3nc2c1 (stereo not drawn),10*,-1,·,·,-2,-1
CCOc1ccc(S(=O)(=O)NCCC(=O)NC2CCC(C)CC2)cc1 (stereo not drawn),·,0,·,·,·,-2
COc1ccc(-c2[nH]nc3nc(N4CCN(C(=O)c5ccoc5)CC4)cc(C(F)(F)F)c23)cc1,·,-17,·,·,·,0
CCCCCNC(=O)c1cn(CC)c2cc(N3CCN(C)CC3)c(F)cc2c1=O,3,-10,·,·,0,1
Clc1cccc(Nc2c3c(nc4ncnn24)CCC3)c1,4,-7,2,1,-3,-2
CC(C)(C)n1cn[nH]c1=S,-4,4,3,1,-4,0
COc1ccc(CCNc2nc(C)nc3c2oc2ccccc23)cc1OC,5,4,3,2,-3,-1
N#Cc1cccc(NC(=O)CSc2ccccc2)c1,-2,43,0,1,-3,-6
Nn1c(SCC(=O)Nc2ccccc2C(F)(F)F)nncc1=O,-5,-6,·,·,-3,0
O=C(COc1ccc2c3c(c(=O)oc2c1)CCC3)NCCCN1CCCC1=O,11*,9,·,·,0,0
COc1ccc(OCC(=O)Nc2ccc(OC)c(S(=O)(=O)N3CCCCC3)c2)cc1,·,15,·,·,·,-5
COc1ccccc1-c1noc(CCC(=O)NC2CCCCC2)n1,-3,-1,·,·,-2,-1
